Source: ChEMBL document CHEMBL4321800, “Synthesis, Identification, and Structure-Activity Relationship Analysis of GATA4 and NKX2-5 Protein-Protein Interaction Modulators” (J Med Chem, 2019)
The source made the active and inactive calls. No cut-off for these calls is given here.

Columns and labels:
Type in all cases: cell-based
[1] = biological target: Homeobox protein Nkx-2.5 (Mus musculus) (UniProt P42582); assay: Inhibition of mouse NKX2-5 expressed in Chlorocebus aethiops COS1 cells harboring 3xHA reporter gene assessed as protein-induced transcriptional activity at 10 uM after 24 hrs by luciferase reporter gene assay relative to control; set-up: scale not given: the % may be the effect or the level left
How it was run: (§1)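 COS-1 cells seeded 14 000/well and grown overnight. Transfection for 6 h in serum- and antibiotic-free medium with pGL3-3xHA reporter (100 ng/well) and pMT2-NKX2-5 (25 ng/well), Fugene 6 1:3. Compound or 0.1% DMSO vehicle for 24 h, then luciferase luminescence. Triplicate wells with Grubbs outlier removal, % of control.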

[2] = biological target: T1, GATA4/NKX2-5 (Mus musculus) (UniProt Q08369+P42582); assay: Inhibition of mouse GATA4/mouse NKX2-5 protein-protein interaction expressed in Chlorocebus aethiops COS1 cells harboring 3xHA reporter gene assessed as transcriptional synergy at 10 uM after 24 hrs by luciferase reporter gene assay relative to control; set-up: scale not given: the % may be the effect or the level left
How it was run: (§2)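 COS-1 cells seeded 14 000/well, grown overnight, then transfected for 6 h in serum- and antibiotic-free medium with pGL3-3xHA reporter (three NKX2-5 sites, 100 ng/well) plus pMT2-GATA4 and pMT2-NKX2-5 (total 50 ng/well), Fugene 6 at 1:3 DNA/reagent. Compound or 0.1% DMSO vehicle for 24 h, then luminescence read. Triplicates, Grubbs outliers removed, expressed as % of control.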

[3] = biological target: Transcription factor GATA-4 (Mus musculus) (UniProt Q08369); assay: Inhibition of mouse GATA4 expressed in Chlorocebus aethiops COS1 cells harboring NP-112 reporter gene assessed as BNP promoter-driven transcriptional activity at 10 uM after 24 hrs by luciferase reporter gene assay relative to control; set-up: scale not given: the % may be the effect or the level left
How it was run: (§3)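 GATA reporter assay: COS-1 cells (14 000/well, overnight) transfected 6 h serum/antibiotic-free with NP-112 reporter (tandem GATA sites plus rat BNP minimal promoter, 100 ng/well) and pMT2-GATA4 (25 ng/well), Fugene 6 1:3. Treated 24 h with compound or 0.1% DMSO. Luminescence read; triplicates, Grubbs outliers removed, % of control.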

[4] = biological target: T2, GATA4/NKX2-5 (Rattus norvegicus) (UniProt P46152+O35767); assay: (§4) Modulation of GATA4/NKX2-5 protein-protein interaction in neonatal Wistar rat cardiomyocytes harboring -534/+4 bp rat BNP proximal promoter assessed as reduction in BNP-promoter driven activity at 10 to 30 preincubated for 1 hr followed by hypertrophic agonist endothelin-1 and measured after 24 hrs by luminescence method
How it was run: (§5)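 Neonatal ventricular myocytes from 2–3-day-old Wistar rats, 50 000/well, cultured 18–20 h in DMEM/F12 with 10% FBS. Transfected 24 h in serum-free CSFM with pGL3-BNP (−534/+4 promoter, 100 ng/well), Fugene 6 1:3. Compound or 0.1% DMSO added in CSFM, endothelin-1 1 h later, luminescence after 24 h. Mean + SD, n = 3; ANOVA with Tukey or Games–Howell.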

[5] = biological target: T2, GATA4/NKX2-5 (Rattus norvegicus); assay: as §4, with “hypertrophic response” for “BNP-promoter driven activity”, “at” for “at 10 to”; how it was run: as §5
[6] = biological target: Transcription factor GATA-4 (Mus musculus) (UniProt Q08369); assay: Modulation of mouse GATA4 expressed in Chlorocebus aethiops COS1 cells harboring NP-112 reporter gene assessed as BNP promoter-driven transcriptional activity at 10 uM after 24 hrs by luciferase reporter gene assay relative to control; how it was run: as §3
[7] = biological target: T2, GATA4/NKX2-5 (Rattus norvegicus); assay: as §4, with “increase” for “reduction”; how it was run: as §5
[8] = test system: COS-1; assay: Induction of necrosis in Chlorocebus aethiops COS1 cells assessed as LDH release at 1 to 30 uM after 24 hrs by LDH assay relative to control; details: cos-1, 24 h
How it was run: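 COS-1 cells in DMEM with 10% FBS at 37 °C, 5% CO₂, plated 10 000/well and exposed next day to 1–30 μM for 24 h. Medium samples mixed with NAD, iodonitrotetrazolium, lactate and phenazine methosulfate in 0.2 M Tris-HCl pH 8.2, 30 min at room temperature. Stopped with acetic acid, A490 read and normalized to maximal and spontaneous release.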

[9] = test system: COS-1; assay: Cytotoxicity against Chlorocebus aethiops COS1 cells assessed as reduction in cell viability at 10 uM after 24 hrs by MTT assay relative to control; details: cos-1, 24 h
How it was run: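 COS-1 cells plated 10 000/well, exposed next day for 24 h (range 1–30 μM). Incubated with 0.5 mg/mL MTT for 2 h at 37 °C, formazan dissolved in DMSO, A550 minus A650 background. Means of 2–3 independent experiments with triplicate wells, % of vehicle-treated cells; toxic if viability fell >10% at 10 μM.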

[10] = test system: COS-1; assay: Cytotoxicity against Chlorocebus aethiops COS1 cells assessed as reduction in cell viability at 10 uM after 24 hrs by CellTiter-Glo Luminescent Cell Viability assay relative to control; details: cos-1, 24 h
How it was run: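 Intracellular ATP read-out (CellTiter-Glo) in COS-1 cells plated and treated as for MTT, 24 h exposure, doxorubicin as positive control. Plates equilibrated 30 min at room temperature, washed with PBS, reagent added, mixed 2 min, 15 min at room temperature, then luminescence. Mean + SEM of three independent experiments, % of vehicle-treated cells.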

[11] = biological target: T1, GATA4/NKX2-5 (Mus musculus); assay: Enhancement of mouse GATA4/mouse NKX2-5 protein-protein interaction expressed in Chlorocebus aethiops COS1 cells harboring 3xHA reporter gene assessed as transcriptional synergy at 10 uM after 24 hrs by luciferase reporter gene assay relative to control; how it was run: as §2
[12] = biological target: Homeobox protein Nkx-2.5 (Mus musculus) (UniProt P42582); assay: Enhancement of mouse NKX2-5 expressed in Chlorocebus aethiops COS1 cells harboring 3xHA reporter gene assessed as protein-induced transcriptional activity at 10 uM after 24 hrs by luciferase reporter gene assay relative to control; how it was run: as §1
[13] = biological target: Transcription factor GATA-4 (Mus musculus) (UniProt Q08369); assay: Enhancement of mouse GATA4 expressed in Chlorocebus aethiops COS1 cells harboring NP-112 reporter gene assessed as BNP promoter-driven transcriptional activity at 10 uM after 24 hrs by luciferase reporter gene assay relative to control; how it was run: as §3

Transcription factor GATA-4 (Mus musculus), sequence (Q08369 whole entry): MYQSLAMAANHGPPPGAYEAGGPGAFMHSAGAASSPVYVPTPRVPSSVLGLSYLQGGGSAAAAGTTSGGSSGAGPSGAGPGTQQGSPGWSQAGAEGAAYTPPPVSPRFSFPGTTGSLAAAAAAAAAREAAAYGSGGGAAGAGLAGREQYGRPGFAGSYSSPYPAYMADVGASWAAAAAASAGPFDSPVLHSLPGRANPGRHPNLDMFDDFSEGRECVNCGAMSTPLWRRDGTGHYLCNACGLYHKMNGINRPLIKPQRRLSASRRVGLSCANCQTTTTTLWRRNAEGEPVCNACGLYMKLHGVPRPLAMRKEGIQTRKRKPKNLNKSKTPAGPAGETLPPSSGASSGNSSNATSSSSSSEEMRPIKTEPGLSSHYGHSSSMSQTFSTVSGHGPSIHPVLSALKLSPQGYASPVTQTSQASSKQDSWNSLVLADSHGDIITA
Homeobox protein Nkx-2.5 (Mus musculus), sequence (P42582 whole entry): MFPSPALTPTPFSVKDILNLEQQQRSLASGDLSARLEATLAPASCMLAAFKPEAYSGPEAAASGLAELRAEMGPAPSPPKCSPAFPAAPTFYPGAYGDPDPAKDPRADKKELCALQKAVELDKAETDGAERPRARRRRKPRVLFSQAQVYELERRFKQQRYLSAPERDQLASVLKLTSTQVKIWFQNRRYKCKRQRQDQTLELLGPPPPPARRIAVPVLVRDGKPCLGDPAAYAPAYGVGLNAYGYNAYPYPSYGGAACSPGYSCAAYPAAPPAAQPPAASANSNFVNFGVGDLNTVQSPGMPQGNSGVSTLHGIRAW

Row | Structure (SMILES) | Activity [1] | Activity [2] | Activity [3] | Activity [4] | Activity [5] | Activity [6] | Activity [7] | Activity [8] | Activity [9] | Activity [10] | Activity [11] | Activity [12] | Activity [13]
1 | CCN(c1ccc(NC(=O)c2cnsc2)cc1)C(C)C | 11% | 12% | 20% | Active | Active | – | – | – | – | – | – | – | –
2 | CCN(CC)c1ccc(NC(=O)c2c(C)noc2-c2snnc2C)cc1 | 21% | 24% | – | – | – | 68% | Active | < 8% | > 10% | – | – | – | –
3 | Cc1onc(-c2ccccc2)c1COc1ccc(C(=O)OCCC#N)cc1 | 29% | 26% | 41% | – | – | – | – | < 8% | > 10% | > 10% | – | – | –
4 | CCC(=O)N(Cc1ccc(N(CC)CC)cc1)c1c(-c2ccccc2)noc1C | 34% | 22% | 43% | – | – | – | – | < 8% | > 10% | > 10% | – | – | –
5 | Cc1onc(-c2ccccc2)c1C(=O)N(C1=NC(C)CS1)c1ccc(Cl)cc1 (centres undefined) | – | – | – | – | – | – | Active | < 8% | – | Non-Toxic | 170% | 110% | 220%
